The subject of data set [1] is Human immunodeficiency virus 1. Put plainly: Antiviral activity against HIV1 3B infected in human MT4 cells assessed as reduction in virus-induced cytopathic effect after 5 days by MTT assay. The class given is functional, organism-based. Conditions: Human immunodeficiency virus 1, 3B, MT4, 120 h. The method in brief:
(§1)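 Exponentially growing MT-4 cells were pelleted and resuspended at 6 × 10⁵ cells/mL, then infected with virus stock at 100–300 CCID₅₀. Compounds were added at infection as serial five-fold dilutions in triplicate wells, with untreated infected and mock-infected controls. Viability was read spectrophotometrically by MTT five days post-infection. EC₅₀ is the concentration giving 50% protection from viral cytopathic effect.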

For data set [2], the target named is Human immunodeficiency virus type 1 reverse transcriptase (Human immunodeficiency virus 1, UniProt Q72547). Put plainly: Inhibition of HIV1 reverse transcriptase assessed as reduction in biotin-labeled dUTP incorporation into DNA using poly(A) x oligo(dT)15 as template/primer after 1 hr by ELISA. The method in brief: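 Wild-type HIV-1 RT was assayed with a plate-bound homopolymer poly[A]·oligo[dT]₁₅ template/primer and biotin-dUTP, following the Roche RT kit protocol. Incorporated biotin-dUTP, a measure of RT activity, was quantified by ELISA. Percentage inhibition was calculated by formula, and IC₅₀ is the concentration inhibiting biotin-dUTP incorporation by 50%.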
On the technique in general: An ELISA detects its analyte on a solid surface through an enzyme-linked reagent.

Data set [3] can be described thus: Selectivity index, ratio of CC50 for mock-infected human MT4 cells to EC50 for HIV1 3B infected in human MT4 cells. The class given is toxicity, cell-based. The following applies: mock-infected and infected with HIV1 3B, read-out: Selectivity Index. A digest of the protocol:
(§2)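 MT-4 cells resuspended at 6 × 10⁵ cells/mL, then infected with 100–300 CCID₅₀ of HIV-1 IIIB or RES056 or left mock-infected. Compound, in serial five-fold dilutions in triplicate wells, was added at the start. Viability was read by MTT after 5 days. EC₅₀ is 50% protection from viral cytopathicity, CC₅₀ is 50% viability loss in mock-infected cells, and SI is CC₅₀/EC₅₀.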

The subject of data set [4] is Human immunodeficiency virus 2. Description: Antiviral activity against HIV2 strain ROD infected in human MT4 cells assessed as reduction in virus-induced cytopathic effect at subtoxic concentration. The class given is functional, organism-based. The following applies: ISOLATE ROD. The method in brief: as §1
On the technique in general: Protection from cytopathic effect is a common read-out in antiviral testing.

Data set [5] relates to Human immunodeficiency virus 1. Description: Antiviral activity against HIV1 RES056 expressing reverse transcriptase K103N/Y181C double mutant infected in human MT4 cells assessed as reduction in virus-induced cytopathic effect after 5 days by MTT assay. The following applies: Human immunodeficiency virus 1, RES056, MT4, 120 h. The class given is functional, organism-based. The method in brief: as §2

Data set [6] in a line: Selectivity index, ratio of CC50 for mock-infected human MT4 cells to EC50 for HIV1 RES056 expressing reverse transcriptase K103N/Y181C double mutant. The class given is toxicity, cell-based. The following applies: read-out: Selectivity Index. The method in brief: as §2

Structures can show the parent of a compound that is named as a salt. The source made the active and inactive calls. The calls are words filed in the database; no cut-off is given here.

One may read the EC50 as the midpoint of the concentration-response curve. For orientation: IC50 means the concentration that gives 50% inhibition. With `Cc1cc(C#N)cc(C)c1Oc1nc(Nc2ccc(Cl)cc2)cn2ccnc12`, the EC50 in data set [1] is greater than 13 µM. Also, the IC50 in data set [2] came to 5.5 µM. Moreover, the selectivity ratio in data set [3] is less than 1. The inhibition result in data set [4] is “inactive”.

Turning to `CC(C)Nc1cccnc1N1CCN(C(=O)c2cc3cc(NS(C)(=O)=O)ccc3[nH]2)CC1` [DELAVIRDINE MESYLATE], the selectivity ratio is greater than 67 in data set [3] and 1 in data set [6]. The EC50 in data set [5] was greater than 36 µM.

Consider `Cc1cc(C#N)cc(C)c1Oc1nc(Nc2ccc(C#N)cc2)cn2ccnc12`, for which the EC50 is 0.32 µM in data set [1] and greater than 73 µM in data set [5]. In data set [2], the IC50 turned out to be 0.26 µM. Besides, the selectivity ratio is no less than 224 in data set [3] and 1 in data set [6]. The inhibition entry in data set [4] is “inactive”.

With `Cc1cccc(C)c1Oc1nc(Nc2ccc(Cl)cc2)cn2ccnc12`, the EC50 in data set [1] and in data set [5] was greater than 57 µM throughout. For the same molecule, the IC50 in data set [2] was 15 µM. Also, the selectivity ratio in data set [3] and in data set [6] was less than 1 each time. In addition, the inhibition result in data set [4] was “inactive”.

Consider `Cc1cc(Cl)cc(C)c1Oc1nc(Nc2ccc(C#N)cc2)cn2ccnc12`, for which the values for the EC50 in data set [1] and in data set [5] were 0.87 µM and greater than 34 µM, respectively. Besides, the IC50 in data set [2] stood at 1.1 µM. Further, the values for the selectivity ratio in data set [3] and in data set [6] were 39 and less than 1, respectively. Moreover, the inhibition result in data set [4] is “inactive”.

With `Cc1cccc(C)c1Oc1nc(Nc2ccc(CC#N)cc2)cn2ccnc12`, the EC50 in data set [1] and in data set [5] was greater than 156 µM each time. The IC50 in data set [2] was determined as 5.7 µM. Also, the selectivity ratio in data set [3] and in data set [6] was less than 1 each time. In data set [4], the inhibition result was “inactive”.

For `Cc1cc(C)c(Oc2nc(Nc3ccc(Cl)cc3)cn3ccnc23)c(C)c1`, the EC50 in data set [1] and in data set [5] was greater than 12 µM in each case. Moreover, in data set [2], the 50% inhibitory concentration (IC50) amounted to 5.9 µM. Besides, the selectivity ratio in data set [3] and in data set [6] was less than 1 in each case. In addition, the inhibition entry in data set [4] is “inactive”.

As for `Cc1cc(Cl)cc(C)c1Oc1nc(Nc2ccc([N+](=O)[O-])cc2)cn2ccnc12`, the half-maximal effective concentration (EC50) in data set [1] is 4.6 µM; in data set [5] it was greater than 33 µM. In data set [2], the IC50 was 1.3 µM. Moreover, the selectivity ratio in data set [3] was 7; in data set [6], less than 1. In data set [4], the inhibition entry is “inactive”.

Consider `Cc1cc(C)c(Oc2nc(Nc3ccc(CC#N)cc3)cn3ccnc23)c(C)c1`, for which the EC50 in data set [1] is 9.2 µM; in data set [5], greater than 117 µM. Also, in data set [2], the IC50 came to 0.36 µM. The selectivity ratio in data set [3] is 13; in data set [6] it was less than 1. Besides, the inhibition entry in data set [4] is “inactive”.

For `Cc1cccc(C)c1Oc1nc(Nc2ccc([N+](=O)[O-])cc2)cn2ccnc12`, in data set [1], the EC50 was greater than 5.3 µM. Also, in data set [2], the IC50 was determined as 334 µM. In addition, the selectivity ratio in data set [3] was less than 1. Further, in data set [4], the inhibition entry was “inactive”.

In the case of `Cc1cc(C#N)cc(C)c1Oc1nc(Nc2ccc(C#N)cc2)nc(N)c1Br` [ETRAVIRINE], the EC50 is 0.004 µM in data set [1] and 0.02 µM in data set [5].

On to `Cc1cc(Br)cc(C)c1Oc1nc(Nc2ccc([N+](=O)[O-])cc2)cn2ccnc12`, for which the EC50 in data set [1] is 4 µM; in data set [5], greater than 28 µM. Further, the IC50 in data set [2] was 4.1 µM. The selectivity ratio was 7 in data set [3] and less than 1 in data set [6]. In addition, in data set [4], the inhibition entry was “inactive”.

As for `Cc1cn([C@H]2C[C@H](N=[N+]=[N-])[C@@H](CO)O2)c(=O)[nH]c1=O` [ZIDOVUDINE], the selectivity ratio is greater than 13100 in data set [3] and greater than 9150 in data set [6]. Besides, the EC50 in data set [5] is 0.01 µM.

In the case of `O=c1[nH]cnc2c1ncn2[C@H]1CC[C@@H](CO)O1` [DIDANOSINE], the selectivity ratio in data set [3] was greater than 9.

Turning to `Cc1cc(C#N)cc(C)c1Oc1nc(Nc2ccc(C#N)cc2)nc2[nH]ccc12`, the EC50 in data set [1] was 0.0009 µM.

With `Cc1cc(Br)cc(C)c1Oc1nc(Nc2ccc(C#N)cc2)cn2ccnc12`, the EC50 in data set [1] is 0.98 µM; in data set [5], greater than 28 µM. In addition, in data set [2], the IC50 stood at 0.41 µM. Besides, the selectivity ratio was 28 in data set [3] and less than 1 in data set [6]. Further, the inhibition entry in data set [4] is “inactive”.

Consider `Cc1cccc(C)c1Oc1nc(Nc2ccc(C#N)cc2)cn2ccnc12`, for which the values for the EC50 in data set [1] and in data set [5] were 6.5 µM and greater than 32 µM, respectively. The IC50 in data set [2] was determined as 0.82 µM. Further, the selectivity ratio in data set [3] was 5; in data set [6], less than 1. Also, in data set [4], the inhibition entry was “inactive”.

Consider `Cc1cc(C)c(Oc2nc(Nc3ccc(C#N)cc3)cn3ccnc23)c(C)c1`, for which the EC50 in data set [1] was 0.26 µM; in data set [5], greater than 33 µM. Besides, the IC50 in data set [2] worked out at 0.4 µM. In addition, the selectivity ratio was 126 in data set [3] and less than 1 in data set [6]. The inhibition result in data set [4] is “inactive”.

Consider `Nc1ccn([C@@H]2CS[C@H](CO)O2)c(=O)n1` [LAMIVUDINE], for which the selectivity ratio in data set [3] is greater than 39.

With `Cc1cc(C)c(Oc2nc(Nc3ccc([N+](=O)[O-])cc3)cn3ccnc23)c(C)c1`, the EC50 was 1.3 µM in data set [1] and greater than 34 µM in data set [5]. For the same molecule, the IC50 in data set [2] was determined as 4.7 µM. For the same molecule, the selectivity ratio in data set [3] was 25; in data set [6], less than 1. In data set [4], the inhibition result is “inactive”.

Regarding `O=[N+]([O-])c1ccc(Nc2cn3ccnc3c(Oc3c(F)cc(F)cc3F)n2)cc1`, the EC50 in data set [1] and in data set [5] was greater than 28 µM in each case. Further, the IC50 in data set [2] was 11 µM. Further, the selectivity ratio in data set [3] and in data set [6] was less than 1 throughout. The inhibition entry in data set [4] is “inactive”.

As to `N#Cc1ccc(Nc2cn3ccnc3c(Oc3c(F)cc(F)cc3F)n2)cc1`, the EC50 in data set [1] is 7.2 µM; in data set [5], greater than 38 µM. Further, in data set [2], the IC50 worked out at 0.47 µM. Besides, the figures for the selectivity ratio in data set [3] and in data set [6] were 5 and less than 1, respectively. Besides, the inhibition result in data set [4] was “inactive”.

`Cc1cc(C#N)cc(C)c1Oc1nc(Nc2ccc([N+](=O)[O-])cc2)cn2ccnc12`: the 50% effective concentration (EC50) in data set [1] is 2.3 µM; in data set [5], greater than 29 µM. In addition, in data set [2], the IC50 was found to be 14 µM. The figures for the selectivity ratio in data set [3] and in data set [6] were 13 and less than 1, respectively. For the same molecule, the inhibition entry in data set [4] is “inactive”.

In the case of `Cc1ccnc2c1NC(=O)c1cccnc1N2C1CC1` [NEVIRAPINE], the EC50 in data set [5] is no less than 7.6 µM.

As to `Cc1cc(C#N)cc(C)c1Oc1nc(Nc2ccc(CC#N)cc2)cn2ccnc12`, the EC50 in data set [1] is 19 µM; in data set [5] it was greater than 282 µM. The IC50 in data set [2] was found to be 0.17 µM. For the same molecule, the selectivity ratio in data set [3] is 15; in data set [6], less than 1. In addition, in data set [4], the inhibition entry is “inactive”.

The values above are taken from ChEMBL document CHEMBL3414545, “Fused heterocycles bearing bridgehead nitrogen as potent HIV-1 NNRTIs. Part 4: design, synthesis and biological evaluation of novel imidazo[1,2-a]pyrazines” (Eur J Med Chem, 2015).
